Calls of active or inactive are those of the source. The calls are words filed in the database; no cut-off is given here.
Columns and labels:
Staphylococcus aureus [1] = experiment: Growth inhibition against methicillin-susceptible Staphylococcus aureus ATCC 25923 after 2 hrs by agar dilution; type: functional, organism-based
Escherichia coli = experiment: Effect on pBR322 fragmentation at 5 to 100 uM after 24 hrs by agarose gel electrophoresis; type: functional
How it was run: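 Supercoiled pBR322 (0.5 μg) in 50 mM sodium phosphate, pH 7.4, treated with 5–100 μM compound (added in DMSO; DMSO-only lane as control), 37°C for 24 h. Aliquots run on 1.2% agarose/TAE gel with ethidium bromide at 80 V/10 cm for 2.5 h, UV visualization of single- and double-strand breakage.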

Staphylococcus aureus [2] = experiment: Growth inhibition against […] Staphylococcus aureus ATCC 25923 after 2 hrs by agar dilution; type: functional, organism-based
How it was run: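 Log-phase overnight culture inoculated at 10^6 cfu/mL into fresh Mueller-Hinton broth and shaken 1 hr at 35°C. Compound in DMSO then added at 1, 5 or 10 times the MIC, with MIC set by agar dilution in Mueller-Hinton II agar read after 24 hr at 37°C. Growth was followed by viable counts from plated dilutions (colonies counted after 24 hr) and OD 630 nm.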

Staphylococcus aureus [3] = experiment: Effect on fatty acid biosynthesis in Staphylococcus aureus RN4220 assessed as [3H]acetate uptake relative to control; type: functional, organism-based
How it was run: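 Strain RN4220 grown at 37 °C to A600 0.11 (1.3 x 10^7 cfu/mL), split into 5 mL tubes; drug added at 1x or 2x MIC (final DMSO 2%), penicillin G 2xMIC and no-drug controls. After 5 min, 3H-acetate added (4 μCi/mL); 0.8 mL aliquots at 15, 30, 45, 60 min extracted with chloroform/methanol; uptake compared with controls.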

Staphylococcus aureus [4] = experiment: Inhibition of cell wall biosynthesis in Staphylococcus aureus assessed as cytoplasmic membrane rupture; type: functional, organism-based
How it was run: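 S. aureus ATCC 25923 lawns on TSA with 6-mm paper discs carrying 20 μg compound or penicillin G. SEM: after 24 h at 37°C, agar at the edge of inhibition zones cut out, glutaraldehyde-osmium fixed, gold/palladium coated, imaged for cell morphology. Light microscopy: after 4–5 h, cells lifted onto coverslips from zones, Gram-stained (safranin counterstain), viewed bright-field.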

Staphylococcus aureus [5] = experiment: Effect on RNA transcription in Staphylococcus aureus ATCC 25923 assessed as [3H]uridine incorporation after 20 mins relative to control; type: functional
How it was run: (§1)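 Early log-phase cells in Luria Broth labelled with 3 μCi [methyl-3H]thymidine (DNA) or 3 μCi [5-3H]uridine (RNA), with or without drug at twice the MIC; ciprofloxacin (DNA) or rifampicin (RNA) as reference inhibitors, DMSO control. 50 μL samples taken at 5, 10, 20, 30, 45, 60 min into ice-cold 10% TCA; precipitated radioactivity by liquid scintillation, expressed relative to untreated control.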

Staphylococcus aureus [6] = experiment: Growth inhibition against penicillin-susceptible Staphylococcus ATCC 25923 aureus after 24 hrs; type: functional, organism-based
How it was run: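 Well-diffusion plate: 10^8 suspension in PBS pH 7.4 swabbed on TSA; 6-mm wells loaded with 20 μg compound (from 1 mg/mL DMSO stock), penicillin G 20 μg as comparator; 37°C, 24 h; growth-inhibition zones read.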

Staphylococcus aureus [7] = experiment: Effect on DNA replication in Staphylococcus aureus ATCC 25923 assessed as inhibition of [3H]thymidine utilization after 30 mins relative to control; type: functional; parameters: scale not given: the % may be the effect or the level left; how it was run: as §1

`CO[C@H]1C(=O)N(SC)[C@H]1c1ccccc1Cl` was tested, and the Activity (Staphylococcus aureus [1]) was “Active”, the Activity (Escherichia coli) was “inactive” and the Activity (Staphylococcus aureus [2]) was “Active”. The Activity (Staphylococcus aureus [3]) was “Active”, the Activity (Staphylococcus aureus [4]) was “inactive” and the Activity (Staphylococcus aureus [5]) was 80%. For the same compound, the Activity (Staphylococcus aureus [6]) was “Active” and the Activity (Staphylococcus aureus [7]) was over 90%.
`CO[C@H]1/C=C/O[C@@]2(C)Oc3c(C)c(O)c4c(O)c(c(/C=N/N5CCN(C)CC5)c(O)c4c3C2=O)NC(=O)/C(C)=C\C=C\[C@H](C)[C@H](O)[C@@H](C)[C@@H](O)[C@@H](C)[C@H](OC(C)=O)[C@@H]1C` [RIFAMPIN] gave an Activity (Staphylococcus aureus [5]) of under 20%.
In the case of `CC1(C)S[C@@H]2[C@H](NC(=O)Cc3ccccc3)C(=O)N2[C@H]1C(=O)O`, the Activity (Staphylococcus aureus [4]) is reported as “Active” and the Activity (Staphylococcus aureus [6]) is reported as “inactive”.
`O=C(O)c1cn(C2CC2)c2cc(N3CCNCC3)c(F)cc2c1=O` [CIPROFLOXACIN] gave an Activity (Staphylococcus aureus [7]) of 65%.

Source: ChEMBL document CHEMBL1147030, “N-thiolated beta-lactams: Studies on the mode of action and identification of a primary cellular target in Staphylococcus aureus” (2007)
